Sampled rows, rich in hits. Any-hit rate of the full collection: about 3.7%.
Kir21 block: inhibitors of mouse Kir2.1 inward-rectifier potassium channel; P35561; HEK293-Kir2.1, FluxOR thallium flux fluorescence; hits give low values; B-score at 10 µM; actives 0.85% (n = 310,000); AID 1672;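 active = fluorescence ratio B-score at or below minus 3 SD of library scores, with starting-brightness B-score within 2 SD, cut at about -4.2 in these data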;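 note: channel flux triggered by added potassium and thallium sulfate stimulus; B-score of peak minus minimum fluorescence over baseline after thallium stimulus; more negative B-score means stronger Kir2.1 block with less thallium influx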
KCNQ1 inh: blocks the human KCNQ1 potassium channel | CHO-K1 KCNQ1, FluxOR thallium flux fluorescence; hits give high values | B-score at 10 µM | actives 1.3% (n = 310,000) | P51787 | AID 2642;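 active = compounds whose thallium flux B-score, printed positive for inhibition, exceeds three library SD while starting fluorescence stays within three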;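 note: channel opened by potassium depolarization with thallium stimulus after 20 min compound exposure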
KCNK9 block: blocks the human KCNK9 two-pore domain potassium channel | Q9NPC2 | HEK293 KCNK9, FluxOR thallium flux fluorescence; hits give low values | B-score at 10 µM | actives 1.2% (n = 310,000);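 active = ratio B-score over 3 SD below the library mean, with starting fluorescence within 5 SD of its mean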;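 note: negative B-score means less thallium flux so channel inhibition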
Target sequence (Q9NPC2 whole entry, looked up, the tested form may be a part): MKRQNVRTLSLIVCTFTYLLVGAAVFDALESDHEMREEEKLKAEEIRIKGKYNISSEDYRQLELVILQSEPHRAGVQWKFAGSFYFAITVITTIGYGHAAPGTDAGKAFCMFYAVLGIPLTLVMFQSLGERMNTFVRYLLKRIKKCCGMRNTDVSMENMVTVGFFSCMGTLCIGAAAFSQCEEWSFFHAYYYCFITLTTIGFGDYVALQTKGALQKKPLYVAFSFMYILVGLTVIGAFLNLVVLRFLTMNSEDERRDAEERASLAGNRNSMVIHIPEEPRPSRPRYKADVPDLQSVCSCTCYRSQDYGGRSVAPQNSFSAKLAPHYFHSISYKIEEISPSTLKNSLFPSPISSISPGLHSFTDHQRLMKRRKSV
KCNK3 block: human KCNK3 channel inhibition, primary screen | B-score at 10 µM | actives 0.84% (n = 340,000) | CHO-KCNK3 thallium flux, FluxOR fluorescence; hits give low values | O14649;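 active = B-score under library mean minus 4 SD, starting fluorescence ratio at most library mean plus 5 SD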;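 note: more negative B-score means stronger inhibition of thallium flux through KCNK3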
KCNQ1 act: human KCNQ1 channel potentiation or activation. actives 0.35% (n = 310,000). P51787. CHO-K1 KCNQ1, thallium flux FluxOR fluorescence; hits give high values. B-score at 10 µM;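 active = fluorescence ratio B-score, a plate-corrected score, at least three library SD, with initial intensity B-score within 5 SD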
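System: CHO-K1 cells stably expressing KCNQ1 / Medium: assay buffer for compound exposure, DMSO matched across wells / Reagent: thallium- and potassium-containing depolarizing buffer / Compound: one concentration, matched DMSO / Incubation: 20 min compound pretreatment at room temperature / Measured by: kinetic FluxOR fluorescence, 10 s baseline plus 110 s post-stimulus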
hERG protect: hERG (human) protection from proarrhythmic block | activation (rescue from dofetilide block), less the hit threshold, % at 10 µM | actives 0.51% (n = 310,000) | CHO-hERG, FluxOR thallium flux, dofetilide IC70 present | Q12809;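 active = activation above the mean of controls blocked by dofetilide plus 5 SD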;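 note: thallium influx through hERG after potassium depolarization seen as dye fluorescence rise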
The depositor's hits bear a star; i = inactive; · = no result shown.

SMILES	Kir21 block	KCNQ1 inh	KCNK9 block	KCNK3 block	KCNQ1 act	hERG protect
CCCCOc1ccccc1N	0.32	i	i	i	i	5.9*
CCC(=O)NNc1ncnc2c1cnn2-c1ccccc1	-0.45	i	i	i	i	-2
Cc1cccc(NC(=O)c2cccc(S(=O)(=O)N(C)c3ccccc3)c2)n1	·	·	·	i	·	·
Cc1ccccc1C(=O)Nc1ccc(-c2nc3ccc(C(=O)c4ccccc4)cc3[nH]2)cc1	-0.51	6*	i	i	i	-24
COc1ccc(CN(CCC(c2ccco2)C(C)C)C(C)=O)cc1OC (stereo unspecified)	-0.99	i	i	i	i	-10
S=c1[nH]c(-c2ccccc2)cn1/N=C/c1cccc2ccccc12	1.4	i	i	i	14*	69*
CC(=O)Oc1ccc2cc(-c3ccccc3)c(=O)oc2c1	1.9	i	i	i	i	-2
COc1ccc(NC(=S)NC(=O)c2csnn2)cc1	-0.43	i	i	i	24*	16*
O=C(O)CSCC(=O)N1CCN(Cc2ccc3c(c2)OCO3)CC1	-0.13	i	i	i	i	-2
Cc1cccc(NC(=O)C2c3ccccc3C(=O)N3CCc4ccccc4C23)n1 (stereo unspecified)	0.52	i	-7.4*	i	i	-6
COc1ccccc1C(=O)NNC(=S)NC(=O)c1cccs1	-0.02	i	i	i	10*	-19
CCCn1nc([N+](=O)[O-])c(C(C#N)c2nc3ccccc3o2)c(Cl)c1=O (stereo unspecified)	-0.72	6*	i	i	i	-16
CC(C)(C)c1ccc(C(=O)CC(=O)c2cc(Cl)ccc2O)cc1	-0.03	i	i	i	i	7.7*
CCN(CC)S(=O)(=O)c1ccc2[nH]c(=O)cc(C(=O)Nc3cccc(C(C)=O)c3)c2c1	-0.05	i	i	i	i	22*
C=CC1CN(C(=O)OCC(Cl)(Cl)Cl)C2CC3c4ccc(OC)cc4NC3C3CC1C2CO3 (stereo unspecified)	-0.73	7*	i	·	i	-17
COc1ccccc1CN1CC(C(=O)NCc2ccc(SC)cc2)CCC1=O (stereo unspecified)	1.2	i	i	i	i	-3
CCNC(=O)CON=C1c2ccccc2-c2ccccc21	2.3	i	i	i	i	-8
O=C(Nc1cccc(NC(=O)c2cccnc2)c1)c1cccnc1	0.1	i	i	i	i	1
O=C(Nc1ccccc1O)C(c1ccccc1)c1ccccc1	0.06	6*	i	i	i	-25
CS(=O)(=O)Nc1ccccc1C(=O)NCCSc1ccc(Cl)cc1	-3.7	i	i	i	i	-13
O=C(c1ccc(OC2CCN(CCCc3ccccc3)CC2)cc1)N1CCCC1	-5.9*	i	i	i	i	-12
CC(C)(C)C1CCC(C(=O)OCC(=O)c2ccc[nH]2)CC1 (stereo unspecified)	-5.3*	i	i	i	i	-4
CCCN1C=CC(=C/C=C(\C#N)C(=O)OCC)C=C1	-6.4	12*	i	·	i	-30
CSc1nc(N)nc2c1ncn2CC(=O)NCCCN1CCCC1=O	·	·	·	i	·	·
Cn1nnnc1SCc1ccc(C(=O)Nc2nccs2)cc1	0.04	i	i	i	i	-16
SMILES	Kir21 block	KCNQ1 inh	KCNK9 block	KCNK3 block	KCNQ1 act	hERG protect
CC(=O)NC(C)(CC(=O)c1ccccc1)c1ccccc1 (stereo unspecified)	-0.26	i	i	i	i	-4
S=c1nc(-c2ccc(Br)cc2)[nH]c2ccccc12	1.2	i	i	i	111*	32*
CCCCCCCNC(=O)C1(CC2CC(c3ccc(Cl)cc3)=NO2)CCN(C(=O)Cc2ccc(F)cc2)CC1 (stereo unspecified)	-0.72	i	i	i	i	-13
OC(CNCC1(N2CCCCC2)CCCCC1)COc1ccc(Cl)cc1Cl (stereo unspecified)	-9.3*	i	i	i	i	-9
NS(=O)(=O)c1ccc(NC(=O)COC(=O)COc2ccc(Br)cc2)cc1	-0.68	i	i	i	i	-11
c1ccc(CCNCCCOc2cccc3ccccc23)cc1	-16*	i	i	i	i	-17
COc1ccc(C2C(C(=O)Nc3cccc(C)n3)c3ccccc3C(=O)N2C)cc1 (stereo unspecified)	0.04	i	i	i	i	-11
CNC(=O)c1[nH]cnc1C(=O)Nc1ccccn1	0.29	i	i	i	i	-2
COc1ccc(S(=O)(=O)N(C)C)cc1NC(=O)CSc1nnc(-c2cccnc2)o1	-0.06	i	i	i	i	-3
Cc1ccc(N2CCN(C(=O)c3nn(C)c4c3CS(=O)(=O)c3ccccc3-4)CC2)c(C)c1	0.99	i	i	i	i	-10
CCCn1c(C)cc(C(=O)COC(=O)c2cc(S(=O)(=O)NCC(C)C)c(Cl)cc2Cl)c1C	1.4	i	-7*	i	i	-9
O=C(Nc1nc2ccccc2[nH]1)c1cc2ccccc2o1	-2.1	i	i	i	i	-4
COc1ccc(C(CC(=O)c2ccccc2)CC(=O)c2ccccc2)cc1	0.01	i	-7.1*	i	i	-3
OC(CNCc1ccccc1)Cn1ccc2ccccc21 (stereo unspecified)	-5.2*	i	i	i	i	-4
CC1CCN(C(=O)COC(=O)CCCN2C(=O)c3cccc4cccc(c34)C2=O)CC1	0.16	i	i	i	i	-10
CCOC(=O)c1c(NC(=S)Nc2ccc(OC)cc2)sc2c1CCC2	0.67	i	i	i	i	-17
CC(CNS(=O)(=O)c1ccc(Cl)cc1)n1cncn1 (stereo unspecified)	-0.02	i	i	i	i	0
Cc1ccc(S(=O)(=O)Cc2ccc(C(=O)NC3CCCCCC3)o2)cc1	-1.5	i	i	i	i	-3
O=C(Nc1ccc(F)cc1F)C1CCN(S(=O)(=O)c2cccnc2)CC1	2.2	i	i	i	i	-4
CCOC(=O)C(=CNc1cccnc1Oc1ccc(C)c2c1CCC2)C(=O)OCC	-2.1	i	-7.2*	i	i	-8
